Screening results from PubChem BioAssay.
NOD2 RIPK2 PPI – NOD2-RIPK2 protein interaction inhibition. AID 624267. O43353. CHO BLA complementation NOD2-RIPK2, CCF4 ratio. 360,000 compounds, 0.38% hits. inhibition, % at 4.98 µM; in the data active = inhibition above about 21%
Target sequence (O43353 whole entry, looked up): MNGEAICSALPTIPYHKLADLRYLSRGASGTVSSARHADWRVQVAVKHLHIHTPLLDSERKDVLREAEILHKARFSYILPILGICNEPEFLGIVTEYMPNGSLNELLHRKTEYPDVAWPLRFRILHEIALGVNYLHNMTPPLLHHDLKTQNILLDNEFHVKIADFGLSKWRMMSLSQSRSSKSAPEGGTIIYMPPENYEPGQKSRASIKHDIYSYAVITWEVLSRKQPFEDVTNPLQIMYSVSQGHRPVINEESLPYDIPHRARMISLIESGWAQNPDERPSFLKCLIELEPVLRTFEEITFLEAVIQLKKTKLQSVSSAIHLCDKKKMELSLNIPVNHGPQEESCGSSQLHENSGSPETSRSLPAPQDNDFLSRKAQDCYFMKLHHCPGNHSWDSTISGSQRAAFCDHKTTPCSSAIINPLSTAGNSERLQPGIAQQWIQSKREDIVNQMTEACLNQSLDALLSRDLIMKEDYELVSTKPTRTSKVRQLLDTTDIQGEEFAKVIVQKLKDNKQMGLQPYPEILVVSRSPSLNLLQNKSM
TLR9-MyD88 inh – TLR9-MyD88 interaction inhibition. CHO BLA complementation TLR9-MyD88, CCF4 FRET ratio. inhibition, % at 4.98 µM. 340,000 compounds, 0.21% hits. AID 504734;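 active = inhibition above the mean over all tested compounds plus 3 SD, cut at about 21% in these data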
XBP1 UPR activ – activators of adaptive arm of unfolded protein response (XBP1); AID 463104; 330,000 compounds, 0.33% hits; CHO-XBP1 luciferase reporter, IRE1-XBP1 UPR activation, luminescence; percent of tunicamycin response, DMSO as zero; activation, % at 20 µM;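 active = versus positive control, 20 µM dose yields 30% or more activation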
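Test system: CHO-XBP1 luciferase reporter cells | Buffer or medium: Serum-containing F12 medium, 10% FBS | Schedule: 6 h compound exposure at 37 °C, 5% CO2 | Detection: Steady-Glo luciferase glow luminescence, 10 min after reagent addition | Read-out basis: Activation, % of tunicamycin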
CHOP inh – CHOP inhibition in unfolded protein response. CHO-K1 CHOP-promoter luciferase, tunicamycin-induced, 15-18 h. inhibition, % at 10 µM. 220,000 compounds, 3.8% hits. AID 2732;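 active = compounds that reduced the stress-induced luciferase reporter signal by more than about 70% of percent inhibition, limit read from the data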
UPR CHOP act – apoptotic UPR (CHOP) activation | CHO-CHOP luciferase reporter, luminescence; percent of tunicamycin response over DMSO baseline | activation, % at 10 µM | 330,000 compounds, 0.34% hits;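 active = at 10 µM dose, activation of 40% or more, normalized to positive control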
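measured by = luciferase luminescence | assay system = CHO-CHOP cells, stable luciferase reporter of PERK-eIF2a-CHOP signalling | amount = 500 reporter cells seeded per well | timing = 6 h compound exposure at 37 °C after overnight seeding | controls = positive tunicamycin 10 µg/mL, negative DMSO alone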
TLR4 MyD88 comp – inhibitors of human TLR4-MyD88 binding | O00206+Q99836 | HeLa CL3-4 TLR4/MyD88 BLA complementation, FRET ratio | inhibition, % at 8.4 µM | 200,000 compounds, 0.18% hits | AID 861; in the data active = inhibition above about 25%
A number is an active result; . = inactive; / = not tested or not shown. The entries come from a sample that favours hits as a whole.

SMILES | NOD2 RIPK2 PPI | TLR9-MyD88 inh | XBP1 UPR activ | CHOP inh | UPR CHOP act | TLR4 MyD88 comp
COc1ccccc1-c1cc(C(=O)N2CCN(S(=O)(=O)c3ccc(C)cc3)CC2)[nH]n1 | . | . | . | / | . | /
CCc1c(C)sc2nc(SCC(=O)Nc3cc(C)on3)n(CCOC)c(=O)c12 | . | . | . | 78 | . | .
Cc1ccc(C(=O)NNC(=S)NC(=O)c2ccccc2)cc1 | . | . | . | / | . | /
COc1ccccc1-c1nnc(SCC(=O)Nc2c(Cl)cccc2Cl)o1 | . | . | . | . | . | .
CCOC(=O)c1c(NC(=O)c2cc(CC(C)C)on2)sc(C(C)=O)c1C | . | . | . | . | . | .
COc1cc(S(=O)(=O)Nc2ccccc2)ccc1N=Cc1c(C)[nH]n(-c2ccc(C)cc2)c1=O | / | / | . | . | . | .
CCN(C(=O)COC(=O)c1ccccc1Nc1cccc(C)c1C)C1CCS(=O)(=O)C1 (stereo not drawn) | . | . | . | 70 | . | .
Cc1ccc(NC(=O)c2cc(C)n(-c3ccccc3)c2C)cc1 | . | . | . | 72 | . | .
COc1cccc(NC(=O)C(NC2CCCC2)c2ccccc2)c1 (stereo not drawn) | . | . | . | 82 | . | .
Oc1c(Cl)cc(Cl)cc1C=Nc1ccc2c(c1)OCCO2 | . | . | . | 87 | . | .
CC(O)(c1ccncc1)c1nc(-c2cccc(C(F)(F)F)c2)cs1 (stereo not drawn) | . | / | / | / | / | /
COC(=O)c1cccc(NC(=S)NC(C)C)c1 | . | . | . | . | . | .
Cc1ccccc1NS(=O)(=O)c1ccc(NC(=O)CSCc2ccc(Br)cc2)cc1 | . | . | . | 80 | . | .
CC(C)CN(CC(C)C)c1nnc(NC(=O)Cn2c(=O)oc3ccccc32)s1 | . | . | . | 79 | . | .
CCN(CC)S(=O)(=O)c1cccc(C(=O)NCCc2ccccc2)c1 | . | . | . | / | . | .
C=CCN(c1ccccc1OC)S(=O)(=O)c1cccc(C(=O)OCC(=O)c2c[nH]c3ccccc23)c1 | . | . | . | 73 | . | .
C[C@@H]1[C@@H](Sc2ccccc2)CC(=O)O[C@@H]1c1ccc(-c2ccccc2)cc1 | . | . | . | / | . | /
CCOc1cc(/C=N/N=C(N)N)ccc1OCc1ccc(Cl)cc1 | . | . | / | 108.5 | / | .
COC(=O)c1ccc(NC(=O)CN2CCOCC2)cc1 | . | . | . | . | . | .
S=c1[nH]nc(COc2ccccc2)n1C1CCCCC1 | . | . | . | . | . | .
Cc1onc(-c2ccccc2Cl)c1C(=O)N1CCCC1 | . | . | . | / | . | /
Cc1ccc(-n2nnc(-c3nccs3)n2)cc1 | . | . | . | 78 | . | .
COc1ccc(C2/C=C\CN(C(=O)Nc3ccc(C(F)(F)F)cc3)CC(=O)N2Cc2ccc(F)cc2)cc1 (stereo not drawn) | . | . | . | 75 | . | /
COc1cc(C=O)ccc1OC(=O)Nc1ccccc1 | . | . | . | / | . | /
Cc1cc(Cl)c(S(=O)(=O)NC2CCCC2)cc1OCC(=O)NC1CCCCC1 | . | . | . | 70 | . | .
SMILES | NOD2 RIPK2 PPI | TLR9-MyD88 inh | XBP1 UPR activ | CHOP inh | UPR CHOP act | TLR4 MyD88 comp
Cc1nn(C)cc1/C=N/NC(=O)C(C)(C)Oc1ccc(Cl)cc1 | . | . | . | . | . | .
Cc1ccc(C)c(-c2nnc(OCC(=O)Nc3cc(C)on3)c3ccccc23)c1 | . | . | . | . | . | .
COc1cc2c(cc1NC(=S)Nc1cccc(C(F)(F)F)c1)oc1ccccc12 | . | . | . | 71 | . | .
Cc1ccccc1C(=O)Nc1ccc(Br)c(C)n1 | . | . | . | . | . | .
COc1ccc(OC)c(CN2C(=O)CSCC2(C)C(=O)NCc2ccccc2)c1 (stereo not drawn) | . | / | / | / | / | /
CCc1ccc2c(c1)C1(C(=O)N2)N2CCCC2C(C(=O)c2ccc3ccccc3c2)C12C(=O)Nc1ccccc12 (stereo not drawn) | . | . | . | 105.8 | . | .
CN=c1scc(-c2ccccc2F)n1/N=C/c1ccc(O)c(O)c1O | . | . | / | . | / | .
